Assay results published in ChEMBL document CHEMBL3407438, “Discovery of potent, orally bioavailable, small-molecule inhibitors of WNT signaling from a cell-based pathway screen” (J Med Chem, 2015).
The source made the active and inactive calls. The calls are words filed in the database; no cut-off is given here.

Key:
COLO 205 [1] = assay: Effect on TCF4 level in human COLO205-F1756 clone 4 cells harboring APC mutant and TCF/LEF responsive element at 350 nM by immunoblotting; format: functional, cell-based
[2] = Clearance in Wistar rat at 0.2 mg/kg, iv; format: ADME, organism-based; set-up: dose 0.2 mg/kg, route intravenous; conditions: in vivo
How it was run: (§1)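 Male Wistar rats (n = 6) received cassette dosing, either iv bolus at 0.2 mg/kg or oral gavage at 0.5 mg/kg per compound, in DMSO/PEG 200/water. Plasma levels were measured by UPLC–MS/MS.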

[3] = Clearance in NMRI mouse at 0.2 mg/kg, iv; format: ADME, organism-based; set-up: dose 0.2 mg/kg, route intravenous; conditions: in vivo
How it was run: (§2)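 Female NMRI mice (n = 5) given a single iv bolus (0.2 mg/kg per compound) or oral gavage (0.5 mg/kg per compound) as a cassette, in DMSO/PEG 200/water. Serial retro-orbital blood was drawn under isoflurane from 3 animals per route at 0.1 (iv), 0.25 (po), 0.5, 1, 2, 4 and 6 h. Plasma was quantified by LC–MS/MS.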

Cytochrome P450 2C9 = Cytochrome P450 2C9 (Homo sapiens, UniProt P11712); assay: Inhibition of CYP2C9 (unknown origin); format: ADME; conditions: human
[4] = Drug uptake in tumor of human COLO205-F1756 clone 4 cells harboring APC mutant xenografted CrTac:NCr-Foxn1nu mouse at 70 mg/kg, po bid for 9 days measured after 2 to 6 hrs; format: ADME, organism-based, COLO 205; set-up: dose 70 mg/kg, route oral; conditions: in vivo
How it was run: (§3)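 In COLO205-F1756 clone 4 xenograft-bearing nude mice dosed orally at 70 mg/kg bid, cardiac blood and tumours were taken 2 and 6 h after the final dose. Tumours were homogenized in 3 v/w PBS, methanol-extracted with internal standard, and total levels were measured by UPLC–MS/MS (MRM, positive ion).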

[5] = Volume of distribution at steady state in Wistar rat at 0.2 mg/kg, iv; format: ADME, organism-based; set-up: dose 0.2 mg/kg, route intravenous; conditions: in vivo, read-out: Vdss; how it was run: as §1
[6] = Antitumor activity against human COLO205-F1756 clone 4 cells harboring APC mutant xenografted in CrTac:NCr-Foxn1nu mouse assessed as reduction in flux normalized to tumor weight at 70 mg/kg, po bid for 9 days relative to control; format: functional, COLO 205; set-up: scale not given: the % may be the effect or the level left
How it was run: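 Female athymic nude mice were implanted sc in the flank with 3 million COLO205-F1756 clone 4 cells. At about 100 mm3, groups of n = 8 were gavaged at 70 mg/kg bid or with vehicle (10% DMSO, 5% Tween 20 in saline). Luminescent flux was imaged after sc D-luciferin 2 and 6 h post final dose, then tumours were excised and weighed. Mann–Whitney U test.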

[7] = Tmax in Wistar rat at 0.5 mg/kg, po; format: ADME, organism-based; set-up: dose 0.5 mg/kg, route oral; conditions: in vivo; how it was run: as §1
[8] = Thermodynamic aqueous solubility of the compound in phosphate buffer at pH 7.4; format: physicochemical
How it was run: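 Kinetic and thermodynamic aqueous solubilities were measured in phosphate buffer at pH 7.4.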

Cytochrome P450 2C8 = biological target: T1, Cytochrome P450 2C8 (Homo sapiens, UniProt P10632); assay: Inhibition of CYP2C8 (unknown origin); format: ADME
T1 sequence (P10632 whole entry): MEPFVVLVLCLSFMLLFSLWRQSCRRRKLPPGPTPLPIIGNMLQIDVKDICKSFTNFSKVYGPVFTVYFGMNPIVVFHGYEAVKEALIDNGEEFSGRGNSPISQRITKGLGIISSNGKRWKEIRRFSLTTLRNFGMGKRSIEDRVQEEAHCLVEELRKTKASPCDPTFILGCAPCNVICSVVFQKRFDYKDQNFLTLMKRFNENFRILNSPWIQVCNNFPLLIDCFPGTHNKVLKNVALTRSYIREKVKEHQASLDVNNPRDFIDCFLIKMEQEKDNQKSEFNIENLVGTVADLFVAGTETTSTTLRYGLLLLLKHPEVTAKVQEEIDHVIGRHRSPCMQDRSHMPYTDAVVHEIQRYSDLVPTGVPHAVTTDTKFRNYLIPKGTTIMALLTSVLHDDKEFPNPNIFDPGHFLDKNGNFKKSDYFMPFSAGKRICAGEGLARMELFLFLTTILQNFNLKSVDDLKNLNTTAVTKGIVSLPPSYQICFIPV

Plasma = assay: Drug uptake in plasma of human COLO205-F1756 clone 4 cells harboring APC mutant xenografted CrTac:NCr-Foxn1nu mouse at 70 mg/kg, po bid for 9 days measured after 2 to 6 hrs; format: ADME, organism-based, COLO 205; set-up: dose 70 mg/kg, route oral; conditions: in vivo; how it was run: as §3
[9] = Tmax in Wistar rat at 0.2 mg/kg, iv; format: ADME, organism-based; set-up: dose 0.2 mg/kg, route intravenous; conditions: in vivo; how it was run: as §1
COLO 205 [10] = assay: Effect on TCF1 level in human COLO205-F1756 clone 4 cells harboring APC mutant and TCF/LEF responsive element at 350 nM by immunoblotting; format: functional, cell-based
[11] = AUC in Wistar rat at 0.5 mg/kg, po; format: ADME, organism-based; set-up: dose 0.5 mg/kg, route oral; conditions: plasma; how it was run: as §1
[12] = Tmax in NMRI mouse at 0.5 mg/kg, po; format: ADME, organism-based; set-up: dose 0.5 mg/kg, route oral; conditions: in vivo; how it was run: as §2
in vivo = conditions: Wistar, rat, iv, 0.2 mg/kg
Cytochrome P450 3A4 = Cytochrome P450 3A4 (Homo sapiens, UniProt P08684); assay: Inhibition of CYP3A4 (unknown origin); format: ADME; conditions: human
[13] = Volume of distribution at steady state in NMRI mouse at 0.2 mg/kg, iv; format: ADME, organism-based; set-up: dose 0.2 mg/kg, route intravenous; conditions: in vivo, read-out: Vdss; how it was run: as §2

Sequence of Cytochrome P450 2C9 (P11712 whole entry): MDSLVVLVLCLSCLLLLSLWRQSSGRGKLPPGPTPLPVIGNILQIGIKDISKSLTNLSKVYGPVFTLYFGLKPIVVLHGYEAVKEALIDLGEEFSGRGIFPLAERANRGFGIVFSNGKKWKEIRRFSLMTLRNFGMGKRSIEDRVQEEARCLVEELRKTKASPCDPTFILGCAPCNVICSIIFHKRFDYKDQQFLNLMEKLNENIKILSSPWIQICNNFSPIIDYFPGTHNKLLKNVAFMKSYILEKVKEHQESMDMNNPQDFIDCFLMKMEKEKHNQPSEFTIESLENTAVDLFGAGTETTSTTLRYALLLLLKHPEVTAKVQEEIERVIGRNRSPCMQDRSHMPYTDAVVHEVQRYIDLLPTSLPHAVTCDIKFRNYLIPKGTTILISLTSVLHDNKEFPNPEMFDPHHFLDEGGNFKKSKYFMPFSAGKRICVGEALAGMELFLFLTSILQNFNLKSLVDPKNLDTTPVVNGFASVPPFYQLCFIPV
Sequence of Cytochrome P450 3A4 (P08684 whole entry): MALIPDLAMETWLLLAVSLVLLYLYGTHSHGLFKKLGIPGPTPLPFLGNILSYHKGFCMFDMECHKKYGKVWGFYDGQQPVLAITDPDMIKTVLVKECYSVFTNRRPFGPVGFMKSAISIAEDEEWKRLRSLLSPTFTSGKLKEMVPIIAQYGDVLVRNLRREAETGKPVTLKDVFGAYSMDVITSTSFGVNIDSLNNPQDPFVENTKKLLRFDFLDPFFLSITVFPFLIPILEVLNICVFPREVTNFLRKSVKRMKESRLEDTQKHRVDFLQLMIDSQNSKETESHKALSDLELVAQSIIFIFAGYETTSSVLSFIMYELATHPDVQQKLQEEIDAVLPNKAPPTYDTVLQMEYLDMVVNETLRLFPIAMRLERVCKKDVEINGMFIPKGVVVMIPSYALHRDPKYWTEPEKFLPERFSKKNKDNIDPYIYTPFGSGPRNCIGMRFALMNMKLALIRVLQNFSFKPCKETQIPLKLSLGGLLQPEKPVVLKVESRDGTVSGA

Cn1cc(-c2ccc(-c3cncc(Cl)c3N3CCC4(CCNC4=O)CC3)cc2)cn1
Activity (COLO 205 [1]): inactive | clearance [2]: 26 mL/min/kg | clearance [3]: 31 mL/min/kg | inhibition (INH) (Cytochrome P450 2C9): Not Active | Drug uptake [4]: Active | Vd [5]: 1.8 L/kg | Activity [6]: 80% | Tmax [7]: 15 min | Therm_solubility [8]: 6 µg/mL | inhibition (INH) (Cytochrome P450 2C8): Not Active | Drug uptake (Plasma): Active | Tmax [9]: 6 min | Activity (COLO 205 [10]): inactive | AUC [11]: 288 ng·h/mL | Tmax [12]: 15 min | half-life (in vivo): 58.2 min | inhibition (INH) (Cytochrome P450 3A4): Not Active | Vd [13]: 1.1 L/kg
